PKA-R1A activ – activators of PKA-R1A complex. AID 504707. activation, % at 11.4 µM. P00514+P68181. PKA-R1A dissociation, Cy5-IP20 fluorescence polarization; scaled: DMSO 0%, 113 µM cGMP 100%. 340,000 compounds, 0.083% hits;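 active = percent activation above the mean of all tested compounds plus 3 SD, cut at about 19% in these data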;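 note: higher means more PKAc released from R1A so a rise in polarization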
ATG4B inhibitor – inhibitors of human ATG4B cysteine protease. Q9Y4P1. ATG4B cleavage of LC3-PLA2, NBD-HPC fluorescence, 1 h. inhibition, % at 8.33 µM. 340,000 compounds, 0.51% hits; in the data active = inhibition above about 40%
PfGluPho inh – PfG6PD (Plasmodium falciparum) enzyme inhibition; PfGluPho enzyme, NADPH resazurin-diaphorase fluorescence; inhibition, % at 20 µM; 350,000 compounds, 0.78% hits;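 active = inhibition reaching at least a set limit at 20 µM in the primary screen, cut at about 59% in these data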
HKDC1 inhibitor – HKDC1 (human) hexokinase inhibition; Q2TB90; recombinant HKDC1, G6PDH/diaphorase resazurin coupled fluorescence; inhibition, % at 20 µM; 340,000 compounds, 0.16% hits; AID 493160;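 active = inhibition above about 35% when tested at 20 µM, limit read from the data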
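Incubation: 90 min at room temperature in dark / Material: recombinant HKDC1 (HK5) hexokinase enzyme, produced in-house / Quantity: enzyme 5 µg/mL final / Compound: one dose of 20 µM, 1% DMSO / Reagent: glucose and ATP substrates / Buffer or medium: Tris pH 8.0 buffer with MgCl2, Tween-20, BSA, BME / Technique: resorufin fluorescence at 613 nm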
PKA-R2B activ – activates the human PKA-R2B holoenzyme complex. 340,000 compounds, 0.079% hits. PKA-R2B holoenzyme dissociation, Cy5-IP20 fluorescence polarization; R2B truncated from residue 108, S112A mutant; 0% DMSO only, 100% 113 µM cGMP. P22694+P31323. AID 504700. activation, % at 11.4 µM;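 active = activation above a cutoff set at the mean over all compounds plus 3 SD, cut at about 18% in these data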;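 note: higher means more holoenzyme dissociation and a rise in polarization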
Target sequence (P31323 whole entry, looked up, other chains not shown, the tested form may be a part): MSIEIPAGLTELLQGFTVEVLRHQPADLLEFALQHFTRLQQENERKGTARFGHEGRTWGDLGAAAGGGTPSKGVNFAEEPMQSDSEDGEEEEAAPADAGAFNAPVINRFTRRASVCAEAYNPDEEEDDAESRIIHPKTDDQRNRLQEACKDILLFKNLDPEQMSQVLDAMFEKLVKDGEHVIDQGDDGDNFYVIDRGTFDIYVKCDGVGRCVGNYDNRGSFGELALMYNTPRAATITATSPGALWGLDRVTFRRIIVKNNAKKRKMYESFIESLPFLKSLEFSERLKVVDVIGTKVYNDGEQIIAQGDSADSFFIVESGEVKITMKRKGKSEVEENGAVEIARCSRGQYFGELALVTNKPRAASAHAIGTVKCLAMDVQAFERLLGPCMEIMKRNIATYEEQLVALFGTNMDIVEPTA
T cell modulator – T cell immune modulation candidate; 2C CD8+ T cell-vesicle binding, flow cytometry; stronger effect = lower value; response (vesicle binding), % at 7 µM; 330,000 compounds, 0.068% hits; AID 2052;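 active = response, share of CD8 T cells binding vesicles, and their 90th percentile fluorescence all below set limits, cut at about 80% in these data, passing the limit was not always enough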;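 note: values below 100% mean blocked vesicle binding to the CD8+ T cells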
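Incubation: binding step 1.5 h, 37 °C, antibody labelling 20 min, ice; system: murine 2C transgenic CD8+ T lymphocytes; technique: cytometric PE anti-B7-1 and Alexa647 anti-CD8 signals after 1% paraformaldehyde fixation; also added: QL9-charged Drosophila Ld/ICAM-1/B7-1 vesicles; control set: naked versus QL9-loaded vesicles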
PfG6PD confirm – confirmation of Plasmodium falciparum G6PD inhibitors; shares compounds with PfGluPho inh; recombinant PfGluPho, NADPH-diaphorase-resazurin fluorescence; inhibition, % at 20 µM; 2,400 compounds, 34% hits; AID 504753;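 active = inhibition of at least 50% at 20 µM in any single replicate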
Diaphorase 10uM – inhibits diaphorase or oxidizes, flagging false PfG6PD hits | 820 compounds, 39% hits | inhibition, % at 20 µM | diaphorase-coupled resazurin reduction, fluorescence, NADPH 10 uM | shares compounds with PfGluPho inh | AID 504862;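 active = average inhibition reaching 50% or more with the compound at 20 µM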;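 note: resorufin red fluorescence formed as diaphorase reduces resazurin using NADPH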
Diaph ctr 30uM – counter-screen for P. falciparum G6PD inhibitors: diaphorase inhibitors, oxidizers; 820 compounds, 29% hits; shares compounds with PfGluPho inh; inhibition, % at 20 µM; Diaphorase/resazurin coupled assay, resorufin fluorescence, 30 uM NADPH;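 active = inhibition averaging 50% or more, tested at 20 µM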
A number is an active result; – = inactive; · = not tested or not shown. Shown are actives, neighbours in structure and some others; about 1.6% of the full set was active somewhere.

SMILES | PKA-R1A activ | ATG4B inhibitor | PfGluPho inh | HKDC1 inhibitor | PKA-R2B activ | T cell modulator | PfG6PD confirm | others
O=C(c1cnn(-c2ccccc2)c1)c1cc(F)ccc1O | – | – | – | – | – | – | ·
Cc1cc(N)c2cc(NC(=O)/C=C/c3ccccc3Cl)ccc2n1 | – | – | 60.4 | – | – | – | –
Cc1ccc(C)c(NC(=S)Nc2cccc3cnccc23)c1 | – | – | 101 | – | – | – | –
Cc1cccc(OCC(=O)NCC(=O)N/N=C/c2cccs2)c1 | – | – | – | – | – | – | ·
COc1ccccc1CNC(=O)CN1C(=O)NC2(CCC(C)CC2)C1=O (stereo not drawn) | – | – | – | – | – | – | ·
Cc1c(C(=O)Nc2ccc(OC(F)(F)F)cc2)sc2nc3n(c(=O)c12)CCC3 | – | – | – | – | – | – | ·
C(=N\NC1=Nc2cccc3cccc1c23)/c1ccccn1 | – | – | 65.3 | – | – | · | –
Oc1c(Cl)cc(Cl)cc1C=Nc1cc(C(F)(F)F)ccc1N1CCc2ccccc2C1 | – | – | 72.2 | – | – | – | –
CCOC(=O)c1ccc(S(=O)(=O)Nc2cc(C(=O)O)ccc2Cl)cc1 | – | – | – | – | – | – | –
O=C(CSc1nc2cc(Cl)ccc2s1)c1ccco1 | – | – | 113.5 | – | – | – | 56.2 | Diaphorase 10uM=–;Diaph ctr 30uM=–
Cc1cc(C)c[n+](C2=C([O-])c3ccccc3C(=O)/C2=N\S(=O)(=O)c2cccs2)c1 | – | – | 66.1 | – | – | – | 49.6 | Diaphorase 10uM=50.0;Diaph ctr 30uM=–
COc1ccc(F)cc1C(=O)C1CCCN(C(=O)c2ccccc2N(C)C)C1 (stereo not drawn) | – | – | – | – | – | – | ·
Cc1ccc(N(O)C(C)(C)C)cc1 | – | – | 71.9 | – | – | · | –
Cc1ccc(/C=C/C(=O)NCc2ccc(S(N)(=O)=O)cc2)o1 | – | – | 68 | – | – | · | 58 | Diaphorase 10uM=–;Diaph ctr 30uM=–
CN(Cc1ccco1)S(=O)(=O)c1nnc(NC(=O)c2cccc(Cl)c2)s1 | – | – | 86.1 | – | – | – | –
O=C(Nc1ccc2c(c1)Cc1ccccc1-2)c1cc2ccccc2o1 | – | – | – | – | – | – | ·
COc1ccc(CN(C)S(=O)(=O)c2nnc(NC(=O)c3cccc(C)c3)s2)cc1OC | – | – | 79.5 | – | – | – | 64.1 | Diaphorase 10uM=64.4;Diaph ctr 30uM=–
COc1ccccc1CNC(=O)COC(=O)c1ncc(Cl)c(Cl)c1Cl | – | – | – | – | – | – | ·
Cn1cccc1/C=C1\SC(=S)N(NC(=O)c2ccccc2O)C1=O | – | – | – | – | – | – | ·
CCCCN1C(=O)/C(=C2\SC(N3CCCCC3)=NC2=O)c2ccccc21 | – | – | 65 | – | – | – | –
On1onc2c3cc(-c4ccccc4)nc3ccc21 | – | – | 89.6 | – | – | – | –
COc1c(Cl)cccc1-c1cn2ccc(C)cc2n1 | – | – | 83.4 | – | – | – | –
O=c1cc(-c2ccccc2)oc2cc(O)c(O)c(O)c12 | – | – | 102 | – | – | – | 95 | Diaphorase 10uM=94;Diaph ctr 30uM=81
Cc1ccc(-c2nnnn2-c2ccc(C)cc2)cc1 | – | – | – | – | – | – | ·
CC(=O)Nc1ccc(N2C(=O)CSC2c2cccc(Br)c2)cc1 (stereo not drawn) | – | – | – | – | – | – | ·
O=C(O)/C=C/c1ccc(S(=O)(=O)N2CCN(CCN3C(=O)C4C5C=CC(C5)C4C3=O)CC2)cc1 (stereo not drawn) | – | – | – | – | – | – | ·
Cc1ccc(S(=O)(=O)N2CCCC2)cc1C(=O)Nc1ccc(-n2cnnn2)cc1 | – | – | – | – | – | – | ·
CCC(C)(C)NC(=O)C(c1ccc(C)cc1)N(Cc1cccs1)C(=O)c1ccc2c(c1)OCCO2 (stereo not drawn) | – | – | 62.3 | – | – | – | –

Source: PubChem (several laboratories)
